{"source": "paper PMC2791397", "about": "(Biochimica et biophysica acta, 2009)", "key": {"yeast cells": {"system": "yeast cells", "assay": "Cellular growth in the presence of varying concentrations of 3-AT", "type": "cell-based, budding yeast Saccharomyces cerevisiae", "conditions": "30°C, three to five days", "how_it_was_run": "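BY4742-background strains (MATα his3Δ1 leu2Δ0 lys2Δ0 ura3Δ0; isogenic MATa dot1Δ or hmt1Δ) made HIS+ by transformation with a 1.75 kb HIS3 fragment. GCN5 deleted with a gcn5::hisG-URA3-hisG fragment. Log-phase cells from rich medium were serially diluted, spotted onto SC –His plates containing varying 3-AT concentrations, and scored for growth.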"}, "[1]": {"system": "Imidazoleglycerol-phosphate dehydratase (His3p)", "conditions": "cited from earlier work"}, "Hmt1p": {"biological_target": "Hmt1p (Saccharomyces cerevisiae, UniProt P38074)", "sequence (P38074 whole entry)": "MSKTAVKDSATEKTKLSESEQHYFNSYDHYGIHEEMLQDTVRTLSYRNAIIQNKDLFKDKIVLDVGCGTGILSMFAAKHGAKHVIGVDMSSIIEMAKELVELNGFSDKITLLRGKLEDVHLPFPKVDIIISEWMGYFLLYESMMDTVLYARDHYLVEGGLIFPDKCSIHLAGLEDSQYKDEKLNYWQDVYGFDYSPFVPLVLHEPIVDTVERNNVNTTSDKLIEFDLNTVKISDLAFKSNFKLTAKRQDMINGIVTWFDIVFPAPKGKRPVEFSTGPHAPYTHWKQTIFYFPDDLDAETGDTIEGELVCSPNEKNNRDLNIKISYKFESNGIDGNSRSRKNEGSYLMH", "assay": "Kinetic studies of Hmt1p-mediated H4 peptide methylation", "type": "biochemical, budding yeast Saccharomyces cerevisiae", "conditions": "peptide 0.01 to 10 μM, 3.3 μM 3H-SAM, app. 25 ng GST-Hmt1p, pH 8.0, 30°C, 3 min; Hanes/Wolffe plot; average, n ranging from 2 to 8"}}}
{"compound": "Nc1nc[nH]n1", "note": "[3-AT, 3-amino-1,2,4-triazole]", "values": [{"measurement": "sensitivity to 3-AT, dot1 deletion", "setting": "yeast cells; dot1! cells, SC -His plates", "result": "did not have an obvious effect"}, {"measurement": "sensitivity to 3-AT, gcn5 deletion", "setting": "yeast cells; gcn5! cells, SC -His plates", "result": "hypersensitive"}, {"measurement": "resistance to 3-AT, gcn5 hmt1 double knockout", "setting": "yeast cells; gcn5! hmt1! cells vs gcn5! strain, SC -His plates", "result": "significantly higher resistance to 3-AT"}, {"measurement": "sensitivity to 3-AT, hmt1 deletion", "setting": "yeast cells; hmt1! cells, 20- and 40-mM 3-AT plates, SC -His", "result": "sustain higher concentrations of 3-AT"}, {"measurement": "inhibition of Imidazoleglycerol-phosphate dehydratase", "setting": "[1]", "result": "competitive inhibitor"}]}
{"compound": "Ac.K8: synthetic histone H4 peptide (residues 1–18) with acetyllysine at position 8", "values": [{"measurement": "Km", "setting": "Hmt1p", "result": "0.059 ± 0.02", "unit": "µM"}]}
